Measured values published in ChEMBL document CHEMBL5058577, “EUbOPEN Chemogenomics Library 2 (Multiplex)” (2022).

System: Fibroblast
Assay: Multiplex assay against human fibroblast
Assay type: toxicity, cell-based
In short: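 Imaging took place on a CQ1 microscope at 37°C and 5% CO2 once compound had been added to live cells stained at seeding with Hoechst33342, BioTracker Green Microtubule Cytoskeleton Dye, MitoTracker Red and Annexin V Alexa Fluor 680. CellPathfinder machine-learning gating classed cells as Hoechst high-intensity objects or normal cells, classed normal cells as having healthy, pyknosed or fragmented nuclei, and classed pyknosed cells as mitotic or apoptotic. Tubulin, mitochondrial-mass and membrane-permeability phenotypes are per cents of the healthy-nucleus cells.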

[1] = 12 h, 1 µM, compound concentration 1 uM, replicate 1
[2] = 12 h, 1 µM, compound concentration 1 uM, replicate 2
[3] = 12 h, 10 µM, compound concentration 10 uM, replicate 1
[4] = 12 h, 10 µM, compound concentration 10 uM, replicate 2
[5] = 24 h, 1 µM, compound concentration 1 uM, replicate 1
[6] = 24 h, 1 µM, compound concentration 1 uM, replicate 2
[7] = 24 h, 10 µM, compound concentration 10 uM, replicate 1
[8] = 24 h, 10 µM, compound concentration 10 uM, replicate 2
[9] = 48 h, 1 µM, compound concentration 1 uM, replicate 1
[10] = 48 h, 1 µM, compound concentration 1 uM, replicate 2
[11] = 48 h, 10 µM, compound concentration 10 uM, replicate 1
[12] = 48 h, 10 µM, compound concentration 10 uM, replicate 2

## CC[C@H]1OC(=O)[C@H](C)[C@@H](O[C@H]2C[C@@](C)(OC)[C@@H](O)[C@H](C)O2)[C@H](C)[C@@H](O[C@@H]2O[C@H](C)C[C@H](N(C)C)[C@H]2O)[C@@]2(C)CC(C)=C(O2)[C@H](C)[C@@H](O)[C@]1(C)O
[1]
  Population Apoptotic (%): 37%
  Population Fragmented Nuclei (%): 13%
  Population Healthy Nuclei (%): 72%
  Population Hoechst High Intensity Objects (%): 2%
  Population Membrane Permeable-Phenotype (%): 0%
  Population Mitochondria Different-Phenotype (%): 8%
  Population Mitotic Cells (%): 62%
  Population Normal (%): 97%
  Population Pyknosed Nuclei (%): 13%
  Population Tubulin-Different-Phenotype (%): 40%
  Total Cell Count: 176
[2]
  Population Apoptotic (%): 46%
  Population Fragmented Nuclei (%): 23%
  Population Healthy Nuclei (%): 57%
  Population Hoechst High Intensity Objects (%): 3%
  Population Membrane Permeable-Phenotype (%): 9%
  Population Mitochondria Different-Phenotype (%): 6%
  Population Mitotic Cells (%): 53%
  Population Normal (%): 96%
  Population Pyknosed Nuclei (%): 18%
  Population Tubulin-Different-Phenotype (%): 53%
  Total Cell Count: 170
[3]
  Population Apoptotic (%): 48%
  Population Fragmented Nuclei (%): 24%
  Population Healthy Nuclei (%): 63%
  Population Hoechst High Intensity Objects (%): 3%
  Population Membrane Permeable-Phenotype (%): 0%
  Population Mitochondria Different-Phenotype (%): 25%
  Population Mitotic Cells (%): 52%
  Population Normal (%): 96%
  Population Pyknosed Nuclei (%): 12%
  Population Tubulin-Different-Phenotype (%): 86%
  Total Cell Count: 205
[4]
  Population Apoptotic (%): 40%
  Population Fragmented Nuclei (%): 41%
  Population Healthy Nuclei (%): 33%
  Population Hoechst High Intensity Objects (%): 4%
  Population Membrane Permeable-Phenotype (%): 14%
  Population Mitochondria Different-Phenotype (%): 11%
  Population Mitotic Cells (%): 59%
  Population Normal (%): 95%
  Population Pyknosed Nuclei (%): 25%
  Population Tubulin-Different-Phenotype (%): 73%
  Total Cell Count: 133
[5]
  Population Apoptotic (%): 52%
  Population Fragmented Nuclei (%): 18%
  Population Healthy Nuclei (%): 69%
  Population Hoechst High Intensity Objects (%): 4%
  Population Membrane Permeable-Phenotype (%): 0%
  Population Mitochondria Different-Phenotype (%): 7%
  Population Mitotic Cells (%): 47%
  Population Normal (%): 95%
  Population Pyknosed Nuclei (%): 12%
  Population Tubulin-Different-Phenotype (%): 45%
  Total Cell Count: 173
[6]
  Population Apoptotic (%): 46%
  Population Fragmented Nuclei (%): 29%
  Population Healthy Nuclei (%): 52%
  Population Hoechst High Intensity Objects (%): 3%
  Population Membrane Permeable-Phenotype (%): 7%
  Population Mitochondria Different-Phenotype (%): 5%
  Population Mitotic Cells (%): 53%
  Population Normal (%): 96%
  Population Pyknosed Nuclei (%): 17%
  Population Tubulin-Different-Phenotype (%): 36%
  Total Cell Count: 176
[7]
  Population Apoptotic (%): 52%
  Population Fragmented Nuclei (%): 22%
  Population Healthy Nuclei (%): 69%
  Population Hoechst High Intensity Objects (%): 2%
  Population Membrane Permeable-Phenotype (%): 0%
  Population Mitochondria Different-Phenotype (%): 37%
  Population Mitotic Cells (%): 47%
  Population Normal (%): 97%
  Population Pyknosed Nuclei (%): 8%
  Population Tubulin-Different-Phenotype (%): 89%
  Total Cell Count: 199
[8]
  Population Apoptotic (%): 46%
  Population Fragmented Nuclei (%): 40%
  Population Healthy Nuclei (%): 39%
  Population Hoechst High Intensity Objects (%): 1%
  Population Membrane Permeable-Phenotype (%): 8%
  Population Mitochondria Different-Phenotype (%): 12%
  Population Mitotic Cells (%): 53%
  Population Normal (%): 98%
  Population Pyknosed Nuclei (%): 20%
  Population Tubulin-Different-Phenotype (%): 81%
  Total Cell Count: 127
[9]
  Population Apoptotic (%): 55%
  Population Fragmented Nuclei (%): 17%
  Population Healthy Nuclei (%): 71%
  Population Hoechst High Intensity Objects (%): 3%
  Population Membrane Permeable-Phenotype (%): 0%
  Population Mitochondria Different-Phenotype (%): 9%
  Population Mitotic Cells (%): 44%
  Population Normal (%): 96%
  Population Pyknosed Nuclei (%): 11%
  Population Tubulin-Different-Phenotype (%): 57%
  Total Cell Count: 168
[10]
  Population Apoptotic (%): 56%
  Population Fragmented Nuclei (%): 32%
  Population Healthy Nuclei (%): 54%
  Population Hoechst High Intensity Objects (%): 2%
  Population Membrane Permeable-Phenotype (%): 7%
  Population Mitochondria Different-Phenotype (%): 5%
  Population Mitotic Cells (%): 43%
  Population Normal (%): 97%
  Population Pyknosed Nuclei (%): 13%
  Population Tubulin-Different-Phenotype (%): 56%
  Total Cell Count: 173
[11]
  Population Apoptotic (%): 84%
  Population Fragmented Nuclei (%): 24%
  Population Healthy Nuclei (%): 68%
  Population Hoechst High Intensity Objects (%): 8%
  Population Membrane Permeable-Phenotype (%): 0%
  Population Mitochondria Different-Phenotype (%): 40%
  Population Mitotic Cells (%): 15%
  Population Normal (%): 91%
  Population Pyknosed Nuclei (%): 6%
  Population Tubulin-Different-Phenotype (%): 91%
  Total Cell Count: 216
[12]
  Population Apoptotic (%): 58%
  Population Fragmented Nuclei (%): 43%
  Population Healthy Nuclei (%): 47%
  Population Hoechst High Intensity Objects (%): 7%
  Population Membrane Permeable-Phenotype (%): 6%
  Population Mitochondria Different-Phenotype (%): 8%
  Population Mitotic Cells (%): 41%
  Population Normal (%): 92%
  Population Pyknosed Nuclei (%): 9%
  Population Tubulin-Different-Phenotype (%): 78%
  Total Cell Count: 139
